Laboratory results: ChEMBL document CHEMBL1154303, “Cytotoxic and antiplasmodial compounds from the roots of Strophioblachia fimbricalyx” (J Nat Prod, 2009)
Converted amounts (≈) assume the structure as drawn.

How the values were obtained:
[1] = test system: Radical scavenging activity; experiment: Antioxidant activity assessed as DPPH radical scavenging activity; type: functional
How it was run: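 DPPH radical-scavenging test run per a published method. Activity is expressed in µg/mL, and a positive control substance was included.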

KB = experiment: Cytotoxicity against human KB cells by SRB assay; type: functional, cell-based
NCI-H187 = experiment: Cytotoxicity against human NCI-H187 cells by SRB assay; type: functional, cell-based
Vero = experiment: Cytotoxicity against african green monkey Vero cells by SRB assay; type: cell-based; conditions: Chlorocebus sabaeus
MCF7 = experiment: Cytotoxicity against human MCF7 cells by SRB assay; type: functional, cell-based
Plasmodium falciparum = experiment: Antiplasmodial activity against multidrug-resistant Plasmodium falciparum K1 assessed as [G-3H]hypoxanthine uptake after 24 hrs by scintillation counting; type: functional, organism-based; conditions: K1, 24 h
How it was run: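 Microculture radioisotope technique on the multidrug-resistant K1 strain of P. falciparum; activity reported in µg/mL.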

| Structure (SMILES) | IC50 [1] | IC50 (KB) | IC50 (NCI-H187) | IC50 (Vero) | IC50 (MCF7) | IC50 (Plasmodium falciparum) |
| --- | --- | --- | --- | --- | --- | --- |
| Cc1cc(C(C)(C)C)c(O)c(C(C)(C)C)c1 [BUTYLATED HYDROXYTOLUENE] | 18.8 µg/mL (≈ 85.3 µM) |  |  |  |  |  |
| COc1cc2c(cc1C)c(OC)cc1cc(C)c(=O)c(OC)cc12 | > 100 µg/mL | 4 µg/mL (≈ 12.3 µM) | > 5 µg/mL | > 20 µg/mL | > 5 µg/mL | 3.2 µg/mL (≈ 9.87 µM) |
| C[C@H]1[C@@H](O)O[C@@H]2O[C@@]3(C)CC[C@H]4[C@H](C)CC[C@@H]1[C@@]24OO3 [ARTENIMOL] |  |  |  |  |  | 0.004 µg/mL (≈ 0.0141 µM) |
| COc1cc2c(cc1C)c(OC)cc1cc(C)c(=O)cc(OC)c12 | > 100 µg/mL | 3.9 µg/mL (≈ 12 µM) | > 5 µg/mL | > 20 µg/mL | > 5 µg/mL | > 20 µg/mL |
| COC1=Cc2c(cc(O)c3cc(C)c(OC)cc23)C(C)(C)C1=O | 29.1 µg/mL (≈ 93.2 µM) | 0.8 µg/mL (≈ 2.56 µM) | 0.8 µg/mL (≈ 2.56 µM) | 3.1 µg/mL (≈ 9.92 µM) | 2.9 µg/mL (≈ 9.28 µM) | 2.7 µg/mL (≈ 8.64 µM) |
| COC1=Cc2c(cc(OC)c3cc(C)c(OC)cc23)C(C)(C)C1=O [TRIGONOSTEMONE] | > 100 µg/mL | > 5 µg/mL | > 5 µg/mL | > 20 µg/mL | > 5 µg/mL | > 20 µg/mL |
| Cc1c2ccncc2c(C)c2c1[nH]c1ccccc12 [ELLIPTECINE] |  | 0.48 µg/mL (≈ 1.95 µM) | 0.44 µg/mL (≈ 1.79 µM) | 0.48 µg/mL (≈ 1.95 µM) |  |  |
| COc1cccc2c1C(=O)c1c(O)c3c(c(O)c1C2=O)C[C@@](O)(C(=O)CO)C[C@@H]3O[C@H]1C[C@H](N)[C@H](O)[C@H](C)O1 [DOXORUBICIN] |  | 0.13 µg/mL (≈ 0.239 µM) | 0.04 µg/mL (≈ 0.0736 µM) |  |  |  |
